# Data taken from ChEMBL document CHEMBL1133060, “N-(indol-3-ylglyoxylyl)piperidines: high affinity agonists of human GABA-A receptors containing the alpha1 subunit” (Bioorg Med Chem Lett, 2000).
# Columns and labels:
# [1] = molecular target: T1, GABA-A receptor; alpha-1/beta-2/gamma-2 (Homo sapiens) (UniProt P14867+P47870+P18507); test: Ability to affect GABA-induced chloride current in Xenopus oocytes transiently expressing human GABA-A alpha-1-beta-2-gamma-2 receptors using two-electrode voltage-clamp electrophysiology at test concentration of 3 uM; type: functional, cell-based; conditions: Oocyte
# Method in brief: (§1)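 The GABA EC20 (concentration giving 20% of maximal GABA current) was determined separately for each oocyte, range 4–30 μM. Compound was then coapplied with GABA at that EC20 to measure modulation of the current. Mean ± SEM, n = 3-5.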
# [2] = molecular target: T2, GABA-A receptor; alpha-3/beta-3/gamma-2 (Homo sapiens, UniProt P18507+P28472+P34903); test: Binding affinity evaluated by ability to displace [3H]Ro-151788 from recombinant human Gamma-aminobutyric acid A receptor alpha-3-beta-3-gamma-2 expressed in L(tk-)cells; type: cell-based
# T2 sequence (P18507 whole entry): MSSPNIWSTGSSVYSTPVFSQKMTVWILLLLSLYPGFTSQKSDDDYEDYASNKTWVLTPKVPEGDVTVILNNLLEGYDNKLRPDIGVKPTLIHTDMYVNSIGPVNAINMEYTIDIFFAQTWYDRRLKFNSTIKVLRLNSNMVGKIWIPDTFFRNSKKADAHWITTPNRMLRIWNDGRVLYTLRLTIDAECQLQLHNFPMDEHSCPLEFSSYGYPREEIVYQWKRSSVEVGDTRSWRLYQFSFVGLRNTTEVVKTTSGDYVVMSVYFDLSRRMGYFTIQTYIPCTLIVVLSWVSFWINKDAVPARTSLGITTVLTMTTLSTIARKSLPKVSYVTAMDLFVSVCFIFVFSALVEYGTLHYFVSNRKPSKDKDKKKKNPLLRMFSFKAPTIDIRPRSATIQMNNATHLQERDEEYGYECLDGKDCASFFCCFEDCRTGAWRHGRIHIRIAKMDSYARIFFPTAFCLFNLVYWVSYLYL
# T2 sequence (P28472 whole entry): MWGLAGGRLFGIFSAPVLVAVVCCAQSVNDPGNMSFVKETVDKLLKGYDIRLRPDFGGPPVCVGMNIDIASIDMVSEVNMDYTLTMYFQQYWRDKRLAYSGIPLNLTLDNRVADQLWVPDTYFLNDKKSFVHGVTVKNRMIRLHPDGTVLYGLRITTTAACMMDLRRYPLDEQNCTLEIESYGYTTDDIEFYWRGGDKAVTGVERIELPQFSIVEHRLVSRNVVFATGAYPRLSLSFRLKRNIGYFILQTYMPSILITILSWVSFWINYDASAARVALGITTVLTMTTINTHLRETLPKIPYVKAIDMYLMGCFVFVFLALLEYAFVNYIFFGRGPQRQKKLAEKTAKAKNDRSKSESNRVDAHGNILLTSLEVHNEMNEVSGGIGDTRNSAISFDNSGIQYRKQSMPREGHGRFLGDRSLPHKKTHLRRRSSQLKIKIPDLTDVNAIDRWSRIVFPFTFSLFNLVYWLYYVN
# T2 sequence (P34903 whole entry): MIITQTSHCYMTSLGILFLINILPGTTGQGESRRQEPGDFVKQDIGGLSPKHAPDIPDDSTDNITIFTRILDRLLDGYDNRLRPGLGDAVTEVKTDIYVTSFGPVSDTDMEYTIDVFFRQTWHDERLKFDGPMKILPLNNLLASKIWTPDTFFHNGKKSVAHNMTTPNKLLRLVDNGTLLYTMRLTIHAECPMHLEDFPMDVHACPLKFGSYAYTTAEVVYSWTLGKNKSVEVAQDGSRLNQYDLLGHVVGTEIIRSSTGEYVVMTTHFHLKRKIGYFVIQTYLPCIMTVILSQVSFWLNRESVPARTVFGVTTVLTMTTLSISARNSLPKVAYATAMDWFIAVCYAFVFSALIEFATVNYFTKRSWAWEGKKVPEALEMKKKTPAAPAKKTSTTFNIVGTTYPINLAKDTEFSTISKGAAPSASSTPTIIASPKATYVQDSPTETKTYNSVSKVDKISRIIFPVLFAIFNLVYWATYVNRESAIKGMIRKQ
# [3] = molecular target: T3, GABA-A receptor; alpha-2/beta-3/gamma-2 (Homo sapiens, UniProt P18507+P28472+P47869); test: Binding affinity evaluated by ability to displace [3H]-Ro-15-1788 from recombinant human Gamma-aminobutyric acid A receptor alpha-2-beta-3-gamma-2 expressed in L(tk-)cells; type: cell-based
# T3 sequence (P18507 whole entry): T2 sequence (P18507 whole entry)
# T3 sequence (P28472 whole entry): T2 sequence (P28472 whole entry)
# T3 sequence (P47869 whole entry): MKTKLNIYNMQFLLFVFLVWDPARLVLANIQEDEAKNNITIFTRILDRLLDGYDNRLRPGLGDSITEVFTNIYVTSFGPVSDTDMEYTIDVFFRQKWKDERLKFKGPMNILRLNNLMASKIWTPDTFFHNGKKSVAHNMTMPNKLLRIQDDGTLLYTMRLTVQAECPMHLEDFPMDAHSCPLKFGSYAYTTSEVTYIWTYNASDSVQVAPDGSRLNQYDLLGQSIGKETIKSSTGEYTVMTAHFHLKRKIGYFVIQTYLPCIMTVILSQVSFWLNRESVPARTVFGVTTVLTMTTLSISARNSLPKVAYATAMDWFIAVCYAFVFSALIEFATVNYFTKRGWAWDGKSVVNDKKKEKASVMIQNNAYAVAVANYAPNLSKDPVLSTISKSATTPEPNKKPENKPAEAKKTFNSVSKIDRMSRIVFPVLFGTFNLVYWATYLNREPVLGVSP
# [4] = molecular target: T4, GABA-A receptor; alpha-1/beta-2/gamma-2 (Homo sapiens, UniProt P14867+P18507+P47870); test: Binding affinity evaluated by ability to displace [3H]Ro-151788 from recombinant human Gamma-aminobutyric acid A receptor alpha-1-beta-2-gamma-2 expressed in L(tk-)cells; type: cell-based
# T4 sequence (P14867 whole entry): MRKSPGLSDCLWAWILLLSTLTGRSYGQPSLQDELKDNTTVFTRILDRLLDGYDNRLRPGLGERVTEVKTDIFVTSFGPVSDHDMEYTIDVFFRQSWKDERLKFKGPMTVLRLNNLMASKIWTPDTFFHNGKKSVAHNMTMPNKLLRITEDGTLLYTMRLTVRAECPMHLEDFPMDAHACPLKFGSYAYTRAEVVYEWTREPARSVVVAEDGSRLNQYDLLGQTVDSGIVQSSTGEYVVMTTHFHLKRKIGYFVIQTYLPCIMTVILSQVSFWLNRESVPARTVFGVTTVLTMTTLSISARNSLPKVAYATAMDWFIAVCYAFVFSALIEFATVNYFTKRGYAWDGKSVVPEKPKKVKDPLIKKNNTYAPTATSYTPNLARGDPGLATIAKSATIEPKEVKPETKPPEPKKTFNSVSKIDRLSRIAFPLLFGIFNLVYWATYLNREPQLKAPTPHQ
# T4 sequence (P47870 whole entry): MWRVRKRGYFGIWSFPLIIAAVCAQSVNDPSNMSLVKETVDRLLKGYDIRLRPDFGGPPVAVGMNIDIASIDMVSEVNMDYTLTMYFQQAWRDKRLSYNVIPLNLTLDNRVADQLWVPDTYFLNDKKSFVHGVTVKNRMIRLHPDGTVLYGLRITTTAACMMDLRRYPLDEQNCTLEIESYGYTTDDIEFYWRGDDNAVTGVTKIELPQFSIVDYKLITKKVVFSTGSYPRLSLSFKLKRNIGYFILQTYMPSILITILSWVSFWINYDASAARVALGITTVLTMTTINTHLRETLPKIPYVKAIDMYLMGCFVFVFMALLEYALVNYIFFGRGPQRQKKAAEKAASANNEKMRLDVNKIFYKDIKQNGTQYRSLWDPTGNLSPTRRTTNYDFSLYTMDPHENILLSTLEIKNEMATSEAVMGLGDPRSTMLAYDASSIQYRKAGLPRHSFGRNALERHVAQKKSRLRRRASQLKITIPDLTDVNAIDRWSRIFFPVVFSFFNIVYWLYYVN
# T4 sequence (P18507 whole entry): T2 sequence (P18507 whole entry)
# [5] = molecular target: T1, GABA-A receptor; alpha-1/beta-2/gamma-2 (Homo sapiens); test: Ability to affect GABA-induced chloride current in Xenopus oocytes transiently expressing human GABA-A alpha-1-beta-2-gamma-2 receptors using two-electrode voltage-clamp electrophysiology at test concentration of 30 uM; type: functional, cell-based; conditions: Oocyte; method in brief: as §1
Efficacy [1] [%],Ki [2] [nM],Ki [3] [nM],Ki [4] [nM],Efficacy [5] [%],SMILES
64,19000,1300,200,,O=C(C(=O)N1Cc2ccccc2C1)c1c[nH]c2ccccc12
,570,430,890,28,CCOC(=O)CC1CCCN1C(=O)C(=O)c1c[nH]c2ccccc12 (centres undefined)
,91,180,77,,O=C(C(=O)N1CCCC(C(=O)OCc2ccccc2)C1)c1c[nH]c2ccccc12 (centres undefined)
,96,40,14,,CN(Cc1ccccc1)C(=O)C1CCCN(C(=O)C(=O)c2c[nH]c3ccccc23)C1 (centres undefined)
,1500,970,300,,O=C(C(=O)N1CCCC(C(=O)NCc2ccccc2)C1)c1c[nH]c2ccccc12 (centres undefined)
,720,680,380,,O=C(C(=O)N1CCc2ccccc2C1)c1c[nH]c2ccccc12
,50,19,7.3,,CN(Cc1ccccc1)C(=O)[C@@H]1CCCN(C(=O)C(=O)c2c[nH]c3ccccc23)C1
,500,440,510,,CCOC(=O)CC1CCCN1C(=O)C(=O)c1c[nH]c2c(C)cccc12 (centres undefined)
,990,390,880,,CCOC(=O)C1CCCN(C(=O)C(=O)c2c[nH]c3ccccc23)C1 (centres undefined)
,670,250,140,,CN(Cc1ccccc1)C(=O)[C@H]1CCCN(C(=O)C(=O)c2c[nH]c3ccccc23)C1
,320,270,460,,CCOC(=O)CC1CCCN1C(=O)C(=O)c1c[nH]c2c(OC)cccc12 (centres undefined)
,23,22,14,,CCOC(=O)[C@@H]1C[C@H](C(=O)OCC)CN(C(=O)C(=O)c2c[nH]c3ccccc23)C1
,960,830,440,,O=C(C(=O)N1CCCC1Cc1ccccc1)c1c[nH]c2ccccc12 (centres undefined)
,250,200,400,,CCOC(=O)[C@@H]1C[C@@H](C(=O)OCC)CN(C(=O)C(=O)c2c[nH]c3ccccc23)C1
